ChEMBL document CHEMBL3351897, “Trimethoxybenzanilide-based P-glycoprotein modulators: an interesting case of lipophilicity tuning by intramolecular hydrogen bonding” (J Med Chem, 2014)
Values after ≈ are worked out from the molar mass of the structure shown.

Legend:
[1] = Solubility after 30 mins by turbidimetric solubility assay; format: physicochemical
Procedure, shortened: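 Serial dilutions from a 1 mM DMSO stock added to 100 mM PBS pH 7.4, giving 1% final DMSO and a final range of 1–500 […], three replicates per concentration. After 30 min, absorbance read at 500, 550, 600, 650 and 700 nm.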

[2] = target: T1, ATP-dependent translocase ABCB1 (Homo sapiens, UniProt P08183); test: Inhibition of MDR1 (unknown origin) expressed in MDCK cells after 30 mins by Calcein-AM assay; format: cell-based
[3] = Lipophilicity, logD of the compound at pH 7.4; format: physicochemical; settings: buffer
Procedure, shortened: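 Octanol/PBS pH 7.4 partitioning, with chemiluminescent nitrogen detection as the read-out; carried out by an outside contractor.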

[4] = Partition coefficient, logK of the compound using methanol/pH 7.4 phosphate buffer by RP-chromatography; format: physicochemical
Procedure, shortened: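 Isocratic RP-HPLC on a C18 column (300SB, 4.6 × 250 mm, 5 μm) at 1 mL/min with UV detection at 230 and 254 nm. Eluent methanol/PBS pH 7.4 70:30. Samples 0.1 mg/mL in 10% DMSO/90% methanol. Dead time taken from D2O. Log k′ = log[(tr − t0)/t0], using the mean of three injections.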

[5] = target: T1, ATP-dependent translocase ABCB1; test: Inhibition of MDR1 in human MCF7/ADR cells assessed as potentiation of doxorubicin-induced antiproliferative activity at 1 to 25 uM after 72 hrs by MTT assay; format: cell-based; settings: nci/adr-res
Procedure, shortened: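 MCF7adr cells, grown in RPMI 1640 with 10% FBS, seeded at 25000/well. Next day, compound added at 1, 10 or 25 μM for 24 h. Medium then replaced and the same concentration given with doxorubicin 10 μM for 48 h. MTT 0.5 mg/mL for 3–4 h at 37 °C, formazan dissolved in DMSO/EtOH 1:1, absorbance read at 570 and 630 nm.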

[6] = target: T1, ATP-dependent translocase ABCB1; test: Inhibition of MDR1 (unknown origin) expressed in MDCK cells after 2 hrs by bioluminescent ATP assay; format: cell-based
Procedure, shortened: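 MDCK-MDR1 cells seeded at 2 × 10⁴ cells/well and incubated overnight at 37 °C, 5% CO₂, then exposed to test compounds (1, 10, 50, 100 μM) in complete medium for 2 h. Cells lysed, luciferase/D-luciferin substrate added, dark-adapted 10 min, and luminescence read as a measure of cellular ATP. Untreated cells served as control.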

[7] = Efflux ratio, ratio of permeability from basolateral to apical side over apical to basolateral side in human Caco2 cells by UV spectroscopy; format: ADME, cell-based; settings: Caco-2
Procedure, shortened: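 Caco-2 monolayers grown 21 days, then equilibrated twice in HBSS pH 7.4 at 37 °C for 30 min. Drug dissolved in HBSS was added to the apical or basolateral side, with an initial concentration of 1 × 10⁻⁴ M. Transport ran 120 min at 37 °C. Acceptor concentration was read by UV; Papp (nm/s) was computed from it. The ratio is B→A Papp over A→B Papp. Mean of three independent experiments, each in triplicate.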

T1 sequence (P08183 whole entry): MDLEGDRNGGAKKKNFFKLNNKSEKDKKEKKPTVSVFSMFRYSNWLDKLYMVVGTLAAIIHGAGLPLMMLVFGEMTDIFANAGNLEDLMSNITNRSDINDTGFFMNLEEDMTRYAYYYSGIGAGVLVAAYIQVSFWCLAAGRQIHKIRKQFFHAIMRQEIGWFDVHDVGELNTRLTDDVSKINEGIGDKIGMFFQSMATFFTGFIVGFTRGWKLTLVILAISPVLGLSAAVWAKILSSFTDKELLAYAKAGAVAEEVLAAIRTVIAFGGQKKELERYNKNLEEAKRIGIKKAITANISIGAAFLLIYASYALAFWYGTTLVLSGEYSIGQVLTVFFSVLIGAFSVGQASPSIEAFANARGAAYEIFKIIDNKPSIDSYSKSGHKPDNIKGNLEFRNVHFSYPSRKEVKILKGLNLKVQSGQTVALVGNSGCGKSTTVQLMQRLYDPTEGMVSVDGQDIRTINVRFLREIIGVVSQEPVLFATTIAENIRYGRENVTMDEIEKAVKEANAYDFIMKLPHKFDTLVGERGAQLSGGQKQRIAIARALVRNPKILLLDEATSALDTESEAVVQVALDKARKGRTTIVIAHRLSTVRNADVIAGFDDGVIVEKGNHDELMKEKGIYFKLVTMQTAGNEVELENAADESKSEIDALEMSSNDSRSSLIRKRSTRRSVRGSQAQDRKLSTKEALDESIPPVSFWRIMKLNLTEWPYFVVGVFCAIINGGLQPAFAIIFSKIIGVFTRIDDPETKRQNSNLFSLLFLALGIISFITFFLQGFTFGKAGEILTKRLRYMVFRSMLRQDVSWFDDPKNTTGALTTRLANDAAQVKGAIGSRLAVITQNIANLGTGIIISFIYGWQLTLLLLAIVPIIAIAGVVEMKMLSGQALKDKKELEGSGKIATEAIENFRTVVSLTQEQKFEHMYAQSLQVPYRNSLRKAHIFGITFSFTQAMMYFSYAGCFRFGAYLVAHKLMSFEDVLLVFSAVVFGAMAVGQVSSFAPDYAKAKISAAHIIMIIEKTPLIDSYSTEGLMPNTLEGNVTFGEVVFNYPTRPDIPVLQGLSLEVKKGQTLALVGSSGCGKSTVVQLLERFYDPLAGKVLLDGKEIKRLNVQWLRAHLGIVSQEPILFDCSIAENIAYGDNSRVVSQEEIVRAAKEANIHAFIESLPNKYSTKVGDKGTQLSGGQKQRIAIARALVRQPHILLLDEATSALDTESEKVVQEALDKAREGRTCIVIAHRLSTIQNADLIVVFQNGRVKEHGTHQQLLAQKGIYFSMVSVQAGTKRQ

| solubility kinetic at 0.5 h [1] [µg/mL] | IC50 [2] [µM] | logD [3] | log K [4] | inhibition (INH) [6] | efflux ratio [7] | Compound | Activity [5] |
| --- | --- | --- | --- | --- | --- | --- | --- |
|  | 1.02 |  |  |  |  | COc1cc2c(cc1OC)CN(CC/C=C1\CCCc3c(OC)cccc31)CC2 |  |
|  | 0.97 | 3.66 | 0.47 | Active | 10.7 | COc1cc(OC)c(C(=O)Nc2ccc(-c3cc(F)cc(F)c3)cn2)cc1OC | Active |
|  | 0.54 | 3.03 | -0.12 |  |  | COc1cc(OC)c(C(=O)Nc2ccc(-c3cccnc3)cn2)cc1OC |  |
| 25 (≈ 65.4 µM) |  | 2.48 | -0.36 |  |  | COc1cc(C(=O)Nc2ccc(-c3cccnc3)cc2F)cc(OC)c1OC |  |
| 30 (≈ 78.5 µM) | 0.2 | 2.84 | 0.24 | Active | 14 | COc1cc(OC)c(C(=O)Nc2ccc(-c3cccnc3)cc2F)cc1OC | Active |
| 60 (≈ 157 µM) | 2.93 | 2.38 | -0.39 |  |  | COc1cc(OC)c(C(=O)Nc2ccc(-c3cccnc3)cc2F)c(OC)c1 |  |
|  | 0.31 | 3.13 | 0.31 | Active | 8.1 | COc1cc(OC)c(C(=O)Nc2ccc(-c3ccncc3)cc2F)cc1OC | Active |
|  | 1.23 | 3.64 | 0.67 |  |  | COc1ccc(-c2ccc(NC(=O)c3cc(OC)c(OC)cc3OC)c(F)c2)cc1 |  |
|  | 21.6 | 1.75 | -0.59 |  |  | COc1cc(OC)c(C(=O)N(C)c2ccc(-c3cccnc3)cc2F)cc1OC |  |

Second part, the compound before the results:

| Compound | solubility kinetic at 0.5 h [1] [µg/mL] | IC50 [2] [µM] | logD [3] | log K [4] | inhibition (INH) [6] | efflux ratio [7] | Activity [5] |
| --- | --- | --- | --- | --- | --- | --- | --- |
| COc1cc(C(=O)Nc2ccc(-c3cccnc3)cc2[N+](=O)[O-])cc(OC)c1OC | 10 (≈ 24.4 µM) |  |  |  |  |  |  |
| COc1cc(C(=O)Nc2ccc(-c3cc(F)cc(F)c3)cn2)cc(OC)c1OC |  | 1.3 | 3.59 | 0.32 |  |  |  |
| COc1cc(C(=O)Nc2ccc(-c3cccnc3)cn2)cc(OC)c1OC |  | 8.21 | 2.39 | -0.44 |  |  |  |
| COc1ccc(C(=O)Nc2ccc(-c3cccnc3)cc2F)c(OC)c1OC | 45 (≈ 118 µM) | 0.67 | 3.99 | 0.37 | Active | 6.7 | Active |
| COc1ccc(C(=O)Nc2ccc(-c3cccnc3)cc2F)cc1OC | 18 (≈ 51.1 µM) | 8.92 | 2.23 | -0.45 |  |  |  |
| COc1cc(OC)cc(C(=O)Nc2ccc(-c3cccnc3)cc2F)c1 | 20 (≈ 56.8 µM) | 3.3 | 2.81 | -0.18 |  |  |  |
| COc1ccc(C(=O)Nc2ccc(-c3cccnc3)cc2F)cc1 | 22 (≈ 68.3 µM) | 5.26 | 2.9 | -0.32 |  |  |  |
| O=C(Nc1ccc(-c2cccnc2)cc1F)c1ccccc1 | 40 (≈ 137 µM) | 9.2 | 2.83 | -0.38 |  |  |  |
| O=C(Nc1ccc(-c2cccnc2)cc1F)c1cccnc1 | 300 (≈ 1020 µM) | 60.1 | 1.97 | -0.68 |  |  |  |
| COc1cc(C(=O)Nc2ccc(-c3ccncc3)cc2F)cc(OC)c1OC |  | 3.2 | 2.75 | -0.31 |  |  |  |
| COc1ccc(S(=O)(=O)Nc2ccc(-c3cccnc3)cc2F)cc1OC |  | 67.5 | 1.7 | -0.88 |  |  |  |
| COc1cc(C(=O)Nc2ccc(-c3cc(F)cc(F)c3)cc2N)cc(OC)c1OC |  | 2.76 | 2.62 | -0.09 |  |  |  |
| COc1cc(C(=O)Nc2ccc(-c3cc(F)cc(F)c3)cc2NC(=O)[C@@H](C)NC(C)=O)cc(OC)c1OC |  | 18.5 | 2.31 | -0.03 |  |  |  |
| COc1cc(C(=O)N(C)c2ccc(-c3cccnc3)cc2F)cc(OC)c1OC |  | 6.66 | 2.32 | -0.51 |  |  |  |
